Only some compounds are listed: those with a hit (about 4.5% of all), similar ones and a draw of the others.
TAAR1 ag: agonists of human TAAR1. CHO RD-HGA16 TAAR1, Fluo-8 calcium fluorescence; vehicle wells 0%, saturating PEA agonist 100%. activation, % at 3 µM. 0.99% of 360,000 active;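 active = activation above the mean activation of all test compounds in the run plus 3 SD, cut at about 38% in these data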
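System: CHO-derived RD-HGA16 cells with stable Gα16 and human TAAR1. Times: 17-24 h plating, Fluo-8 75 min 37 °C, 30 min RT. Measured by: calcium-sensitive Fluo-8 signal, excitation 470-495, emission 515-575 nm. Read-out basis: % activation relative to PEA EC100 response. Control set: DMSO and PEA EC100. Repeats: no replicates (n 1).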
OX1R antag-1: antagonists of human orexin 1 receptor (OX1R) | 1.8% of 330,000 active | OX1R-expressing cells, FRET antagonist read-out | O43613 | AID 485270 | inhibition, % at 6.6 µM; in the data active = inhibition mostly above about 38%, no sharp cut-off; inactive = mostly below about 40%;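 also: 0% = agonist challenge alone and 100% = reference antagonist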
Target sequence (O43613 whole entry, looked up): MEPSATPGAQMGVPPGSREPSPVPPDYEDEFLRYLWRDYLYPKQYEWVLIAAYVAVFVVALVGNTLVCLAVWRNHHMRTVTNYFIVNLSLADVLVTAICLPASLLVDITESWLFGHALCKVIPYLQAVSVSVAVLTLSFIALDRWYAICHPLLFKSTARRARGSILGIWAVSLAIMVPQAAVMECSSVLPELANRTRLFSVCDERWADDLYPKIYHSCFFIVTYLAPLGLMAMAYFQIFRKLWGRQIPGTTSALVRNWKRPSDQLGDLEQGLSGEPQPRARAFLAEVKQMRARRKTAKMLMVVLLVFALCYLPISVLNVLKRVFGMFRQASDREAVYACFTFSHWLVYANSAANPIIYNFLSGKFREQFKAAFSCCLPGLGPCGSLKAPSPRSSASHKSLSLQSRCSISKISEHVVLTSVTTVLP
CHO parental Ca: counter-screen for OX1R antagonists: effect in parental CHO cells | parental CHO-K1, ATP-induced calcium, Fluo-8 fluorescence | inhibition, % at 5.6 µM | 0.63% of 330,000 active | AID 463079;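 active = inhibition above that plate's mean sample inhibition plus 3 SD, cut at about 26% in these data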;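 also: 0% = ATP-challenged DMSO wells and 100% = DMSO wells without ATP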
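Test system: untransfected parental CHO cell line. Compound: one dose, 5.6 µM nominal. Detection: intracellular calcium via Fluo-8 no-wash fluorescent dye. Measure: % inhibition. Benchmarks: ATP-challenged DMSO wells low, unchallenged DMSO wells high.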
TAAR1 antagonist: human TAAR1 antagonism; inhibition, % at 3 µM; 1.5% of 360,000 active; Q96RJ0; CHO RD-HGA16 TAAR1, Fluo-8 calcium fluorescence, antagonist;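 active = inhibition above a per-plate cutoff, the mean inhibition of test compounds on that plate plus 3 SD, cut at about 49% in these data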;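 also: 0% = DMSO plus EC80 beta-PEA response and 100% = DMSO alone without agonist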
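Test system: CHO RD-HGA16 cells bearing hTAAR1 | Reagent: β-PEA, EC80 | Compound dosing: 3 µM, single point | Schedule: Dye loading 75 min at 37 °C, then 30 min room temperature | Signal: Calcium fluorescence with Fluo-8 | Evaluation: Percent inhibition of PEA-evoked calcium signal, max/basal emission ratio | Control set: DMSO-only wells and EC80 β-PEA-stimulated wells | Repeats: Singlicate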
GPR7 antagonist: antagonists of human GPR7 (neuropeptides B/W receptor 1) | GPR7-expressing cells, fluorescence antagonist assay | inhibition, % at 4.4 µM | 1.1% of 290,000 active | P48145; in the data active = inhibition above about 16%, passing the limit was not always enough;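 also: cells stimulated with the agonist NPW; 0% = agonist with vehicle and 100% = vehicle without agonist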
OX1R antag-2: antagonists of human orexin 1 receptor | O43613 | CHO/OX1R cells, Fluo-8 calcium fluorescence, orexin A | inhibition, % at 5 µM | 0.43% of 330,000 active;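 active = inhibition above its plate's threshold, mean inhibition of all tested compounds on the plate plus 3 SD, cut at about 37% in these data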;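 also: 0% = orexin A challenge wells and 100% = SB-334867-A antagonist wells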
* = called active by the depositor; · = no result given.

SMILES | TAAR1 ag | OX1R antag-1 | CHO parental Ca | TAAR1 antagonist | GPR7 antagonist | OX1R antag-2
Cc1ccc(-c2noc(CCCC(=O)NC3CCCCC3)n2)cc1 | -1 | 9 | 40* | 9 | 15 | -7
Cn1c(N2CCCCC2)nc2c1c(=O)[nH]c(=O)n2C | 4 | 3 | 1 | 1 | -4 | -2
Nc1c2ccccc2nc2ccccc12 | 6 | 56 | -7 | 1 | -15 | 1
O=C(Nc1ccccc1)c1nc[nH]c1C(=O)NCCCCNC(=O)c1[nH]cnc1C(=O)Nc1ccccc1 | 21 | 6 | -9 | 57* | · | 1
Cc1ccc(S(=O)(=O)N2CCN(c3ccnc4cc(Cl)ccc34)CC2)cc1C | 8 | 55 | 37* | 14 | -15 | 25
CCn1c(SCC(=O)c2c[nH]c3ccccc23)nnc1-c1cccs1 | 15 | 39 | -16 | 24 | -1 | 12
COc1ccc(S(=O)(=O)Nc2ccc(S(=O)(=O)N3CCOCC3)cc2)cc1 | 2 | 17 | -5 | 16 | -3 | -11
C[C@H]1CN([C@@H](C)CO)C(=O)CCCn2cc(nn2)CO[C@@H]1CN(C)C(=O)c1ccccc1 | 0 | · | · | 4 | · | ·
Cc1ccc(S(=O)(=O)NCC2CCN(C(=O)C(=O)c3cccs3)CC2)cc1 | 2 | · | · | -12 | · | ·
CCc1ccc(-c2cc(C)no2)cc1S(=O)(=O)NCCc1ccc(OC)c(OC)c1 | 1 | 43* | -13 | -20 | -2 | 7
Cc1cccc(NC(=O)C(=O)NNC(=O)c2ccc(C(C)(C)C)cc2)c1 | 0 | 21 | 94* | -2 | -15 | 95*
CCOc1ccc(N(C)c2ccc(/C=C3/SC(=S)NC3=O)cc2)cc1 | 24 | 5 | 26* | 59* | 27 | 33*
COc1ccc(Nc2ccc(N3C(=O)CCCC3=O)cc2[N+](=O)[O-])cc1OC | 0 | 57 | -12 | -16 | -9 | -14
O=C(NCCc1ccc(F)cc1)C(=O)NCC1CCCN1S(=O)(=O)c1cccs1 (stereo unspecified) | 33 | 69* | -20 | 61* | · | 16
CN1CCN(c2ccc(NC(=O)c3cc4ccccc4o3)cc2)CC1 | 8 | 12 | -6 | 2 | -15 | -31
Cc1ccccc1OCc1nnc(SC(C)C(=O)O)n1Cc1ccccc1 (stereo unspecified) | 10 | 63* | -20 | 2 | -2 | 4
COCCN(C(=O)CCC(=O)Nc1cc(C)on1)C(C(=O)NC1CCCC1)c1ccc(C(C)C)cc1 (stereo unspecified) | 2 | 25 | -12 | 19 | -8 | -18
Nc1nonc1-n1nnc(C(=O)N/N=C/c2ccccn2)c1-c1ccccc1 | 7 | · | · | -14 | -12 | ·
O=C(COC(=O)Cc1c[nH]c2ccccc12)Nc1cc(S(=O)(=O)N2CCOCC2)ccc1Cl | 13 | 6 | -11 | 35 | · | -18
CCOC(=O)c1c(C)[nH]c(C(=O)COC(=O)C(C)N2C(=O)C3CCCCC3C2=O)c1C (stereo unspecified) | 22 | 15 | -14 | 51* | -10 | -4
Cn1c(=O)c(C(=O)Nc2ncccc2O)c(O)c2ccccc21 | 6 | 17 | 48* | 7 | 5 | 27
COc1ccc(CSc2nc3ccccc3c(=O)[nH]2)cc1F | 16 | 17 | -9 | 50* | -13 | -11
Cn1cc(CCOCc2ccccc2)c2ccccc21 | -1 | · | · | -13 | · | ·
COc1cccc(CN(C)C(=O)c2cccc(S(=O)(=O)N3CCN(c4ccccc4)CC3)c2)c1OC | 7 | · | · | 11 | · | ·
COc1cccc(NC(=O)C(=O)NCCC2CCCCN2S(=O)(=O)c2cccs2)c1 (stereo unspecified) | 3 | 29 | -26 | 7 | · | -13
SMILES | TAAR1 ag | OX1R antag-1 | CHO parental Ca | TAAR1 antagonist | GPR7 antagonist | OX1R antag-2
Nc1[nH]c(C(=O)c2ccccc2)c(-c2ccccc2)c1C(=O)NCCc1c[nH]c2ccccc12 | 8 | · | · | 17 | · | ·
COc1cccc(C2=NOC(C(=O)NCc3ccccn3)C2)c1 (stereo unspecified) | 45* | 5 | -6 | -22 | -3 | -6
c1ccc2c(C[C@@H]3CNCCN3CC3CCCCC3)cccc2c1 | 41* | 8 | 3 | -1 | · | -19
CCCCCCN1C[C@H](O)[C@@H](n2cc(COC(=O)c3ccccc3)nn2)C[C@@H]1c1ccccc1 | 0 | · | · | -9 | · | ·
O=S(=O)(c1ccc(SCCOc2ccc(Cl)cc2)nc1)N1CCCC1 | 0 | -6 | 30* | -10 | · | 2
Cc1c(C(=O)NCc2ccc(C(C)C)cc2)sc(=O)n1Cc1cccc(F)c1 | 48* | · | · | 53* | · | ·
CC(OC(=O)C1CCN(S(=O)(=O)c2ccc(C(C)(C)C)cc2)CC1)C(=O)N(C)C1CCCCC1 (stereo unspecified) | 9 | · | · | -10 | · | ·
O=C(COC(=O)[C@H](Cc1c[nH]c2ccccc12)NC(=O)c1ccc(Cl)cc1)Nc1ccc2c(c1)OCO2 | 5 | 6 | 35* | 11 | 5 | 34
N#C/C(=C(/O)c1ccc2c(c1)OCO2)c1nc2cc(C(F)(F)F)ccc2s1 | 6 | 58* | 0 | 24 | -6 | -7
CCC(=O)NC(c1ccco1)c1cc(Cl)c2ccccc2c1O (stereo unspecified) | 10 | 50* | -16 | 1 | · | 23
N#Cc1c(NCCN)nc(NCc2ccccc2)c2c1CCN(Cc1ccccc1)C2 | · | · | · | · | 7 | ·
CCOCCCNC(=S)N1CCN(CC)CC1 | 2 | 7 | 1 | 7 | 8 | 4
O=c1[nH]c(/C=C/c2cccnc2)c([N+](=O)[O-])c(=O)[nH]1 | 7 | 36 | -8 | -8 | -4 | -21
O=C(c1cc2c(s1)-c1ccccc1S(=O)(=O)C2)N1CCN(Cc2ccccc2)CC1 | 13 | 18 | 1 | 51* | 8 | -16
O=C(/C=C/c1ccc(OCCCF)cc1)Nc1ccnc(-c2ccncc2)n1 | 11 | 85* | 30 | 16 | -19 | 22
CC(C)CN1CCC(CN2C(=S)NC[C@@H]2Cc2ccccc2)CC1 | 1 | · | · | -18 | · | ·
O=S(c1ccc2ccccc2c1)c1cnns1 (stereo unspecified) | 55* | 17 | -9 | -7 | 8 | -4
CCN(CC)S(=O)(=O)c1ccc(N2CCN(c3ccccc3OC)CC2)c(N)c1 | 4 | 38 | 61* | 26 | -5 | 6
O=C(Nc1nnc(S(=O)(=O)N2CCCCCC2)s1)c1ccc(Cl)cc1 | 3 | 10 | 1 | -14 | -4 | -8
COc1ccccc1/C=C/C(=O)Nc1ccc2c(c1)CCC2 | -1 | 26 | -4 | 30 | 6 | -7

Screening data from PubChem.
